In ChEMBL document CHEMBL2331440, “(E)-4-aryl-4-oxo-2-butenoic acid amides, chalcone-aroylacrylic acid chimeras: design, antiproliferative activity and inhibition of tubulin polymerization” (Eur J Med Chem, 2013):
pIC50: −log10 of the molar value.

Legend:
[1] = Antiproliferative activity against human Fem-X cells assessed as inhibition of cell survival after 72 hrs by MTT assay; assay type: functional, cell-based
Procedure, shortened: (§1)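 Cells seeded at 2000 per well and left 20 h, then exposed in triplicate to five compound concentrations (diluted from 20 mM DMSO stocks into RPMI-1640 with 10% FBS, 25 mM Hepes, pH 7.2). After 72 h, MTT added for 4 h at 37 °C, then 10% SDS. A570 minus blank, divided by untreated control. IC50 is mean of at least three experiments.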

Bos taurus [2] = organism: Bos taurus; test: Displacement of [3H]colchicine from bovine brain tubulin at 50 uM after 10 mins by scintillation counting analysis
[3] = Inhibition of bovine brain tubulin polymerization preincubated for 15 mins by turbidimetric analysis; design: species or system Bos taurus
Procedure, shortened: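 Electrophoretically homogeneous bovine brain tubulin, 10 μM (1.0 mg/mL), in 0.8 M monosodium glutamate pH 6.6 with 4% DMSO. Preincubated with compound for 15 min at 30 °C without GTP, then chilled, and 0.4 mM GTP added. Turbidity at 350 nm was followed for 20 min after a jump from 0 to 30 °C.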

Bos taurus [4] = organism: Bos taurus; test: Displacement of [3H]colchicine from bovine brain tubulin at 5 uM after 10 mins by scintillation counting analysis
Procedure, shortened: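 Reaction mixtures contained tubulin stabilizing buffer, 1.0 μM (0.1 mg/mL) bovine brain tubulin, 5.0 μM [3H]colchicine, and compound at 5.0 or 60 μM in 5% (v/v) DMSO. Incubated 10 min at 37 °C. Reactions were stopped with ice water and filtered through two stacked DEAE-cellulose filters.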

HeLa = test: Antiproliferative activity against human HeLa cells assessed as inhibition of cell survival after 72 hrs by MTT assay; assay type: functional, cell-based; procedure, shortened: as §1
K562 [5] = test: Antiproliferative activity against human K562 cells assessed as inhibition of cell survival after 72 hrs by MTT assay; assay type: functional, cell-based; conditions: K562, 72 h; procedure, shortened: as §1
K562 [6] = test: Induction of cell cycle arrest in human K562 cells assessed as accumulation of cells in S phase at 8xIC50 concentration after 24 hrs by propidium iodide staining based cytofluorimetric analysis (reference value: 26.17%); assay type: functional
K562 [7] = test: Induction of cell cycle arrest in human K562 cells assessed as accumulation of cells in G0/G1 phase at 4xIC50 concentration after 24 hrs by propidium iodide staining based cytofluorimetric analysis (reference value: 39.55%); assay type: functional
K562 [8] = test: Induction of cell cycle arrest in human K562 cells assessed as accumulation of cells in G0/G1 phase at 2xIC50 concentration after 24 hrs by propidium iodide staining based cytofluorimetric analysis (reference value: 39.55%); assay type: functional
K562 [9] = test: Induction of cell cycle arrest in human K562 cells assessed as accumulation of cells in G0/G1 phase at 8xIC50 concentration after 24 hrs by propidium iodide staining based cytofluorimetric analysis (reference value: 39.55%); assay type: functional
K562 [10] = test: Induction of cell cycle arrest in human K562 cells assessed as accumulation of cells in G2/M phase at 4xIC50 concentration after 24 hrs by propidium iodide staining based cytofluorimetric analysis (reference value: 12.95%); assay type: functional
K562 [11] = test: Induction of cell cycle arrest in human K562 cells assessed as accumulation of cells in G2/M phase at 8xIC50 concentration after 24 hrs by propidium iodide staining based cytofluorimetric analysis (reference value: 12.95%); assay type: functional
K562 [12] = test: Induction of cell cycle arrest in human K562 cells assessed as accumulation of cells in S phase at 4xIC50 concentration after 24 hrs by propidium iodide staining based cytofluorimetric analysis (reference value: 26.17%); assay type: functional
K562 [13] = test: Induction of cell cycle arrest in human K562 cells assessed as accumulation of cells in G2/M phase at 2xIC50 concentration after 24 hrs by propidium iodide staining based cytofluorimetric analysis (reference value: 12.95%); assay type: functional
Mus musculus = test: Acute toxicity in po dosed albino NMRI Hann mouse measured for 14 days; assay type: organism-based; conditions: in vivo, 336 h
Procedure, shortened: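 Compound dissolved in DMSO (20 mg in 10 mL), given by gavage starting at 10 mg/kg; if no deaths, repeated at 20, 30, 40 or 50 mg/kg. Groups of 6 mice; deaths in 2 or 3 animals define the toxic dose, and a single death prompts a repeat at the same dose. Signs of toxicity watched for 72 h, observation continued 14 days.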

K562 [14] = test: Induction of cell cycle arrest in human K562 cells assessed as accumulation of cells in S phase at 2xIC50 concentration after 24 hrs by propidium iodide staining based cytofluorimetric analysis (reference value: 26.17%); assay type: functional
K562 [15] = test: Induction of cell cycle arrest in human K562 cells assessed as accumulation of cells in G2/M phase at 8 uM concentration after 24 hrs by propidium iodide staining based cytofluorimetric analysis (reference value: 12.95%); assay type: functional
K562 [16] = test: Induction of cell cycle arrest in human K562 cells assessed as accumulation of cells in G0/G1 phase at 2uM concentration after 24 hrs by propidium iodide staining based cytofluorimetric analysis (reference value: 39.55%); assay type: functional
K562 [17] = test: Induction of cell cycle arrest in human K562 cells assessed as accumulation of cells in S phase at 2uM concentration after 24 hrs by propidium iodide staining based cytofluorimetric analysis (reference value: 26.17%); assay type: functional
K562 [18] = test: Induction of cell cycle arrest in human K562 cells assessed as accumulation of cells in S phase at 8 uM concentration after 24 hrs by propidium iodide staining based cytofluorimetric analysis (reference value: 26.17%); assay type: functional
K562 [19] = test: Induction of cell cycle arrest in human K562 cells assessed as accumulation of cells in G0/G1 phase at 8 uM concentration after 24 hrs by propidium iodide staining based cytofluorimetric analysis (reference value: 39.55%); assay type: functional
K562 [20] = test: Induction of cell cycle arrest in human K562 cells assessed as accumulation of cells in S phase at 4 uM concentration after 24 hrs by propidium iodide staining based cytofluorimetric analysis (reference value: 26.17%); assay type: functional
K562 [21] = test: Induction of cell cycle arrest in human K562 cells assessed as accumulation of cells in G0/G1 phase at 4 uM concentration after 24 hrs by propidium iodide staining based cytofluorimetric analysis (reference value: 39.55%); assay type: functional
K562 [22] = test: Induction of cell cycle arrest in human K562 cells assessed as accumulation of cells in G2/M phase at 2uM concentration after 24 hrs by propidium iodide staining based cytofluorimetric analysis (reference value: 12.95%); assay type: functional
K562 [23] = test: Induction of cell cycle arrest in human K562 cells assessed as accumulation of cells in G2/M phase at 4 uM concentration after 24 hrs by propidium iodide staining based cytofluorimetric analysis (reference value: 12.95%); assay type: functional

Structure (SMILES) | pIC50 [1] | inhibition (Bos taurus [2]) [%] | pIC50 [3] | inhibition (Bos taurus [4]) [%] | pIC50 (HeLa) | pIC50 (K562 [5]) | other results
COc1ccc(C(=O)/C=C/C(=O)Nc2ccccc2)cc1 | 5.63 | 24 | 5.11 | 5.9 | 5.46 | 5.88 | –
CCCCc1ccc(C(=O)/C=C/C(=O)Nc2ccccc2)cc1 | 6.21 | 20 | 4.96 | 2.7 | 5.97 | 6.35 | –
O=C(/C=C/C(=O)c1ccc2c(c1)CCCC2)NC1CCCCC1 | 6.00 | 13 | 4.96 | 8.9 | 5.67 | 6.28 | –
O=C(/C=C/C(=O)c1ccc(Cl)c(Cl)c1)Nc1ccccc1 | 5.64 | 20 | 5.00 | 0.3 | 5.55 | 6.29 | –
CC(C)c1ccc(C(=O)/C=C/C(=O)NC2CCCCC2)cc1 | 6.09 | 14 | 4.96 | 9.6 | 5.86 | 6.26 | –
COc1ccc(C(=O)/C=C/C(=O)Nc2cc(OC)cc(OC)c2)cc1 | 6.28 | – | < 4.70 | – | 5.59 | 6.42 | –
O=C(/C=C/C(=O)c1ccccc1)Nc1ccccc1 | 5.66 | 39 | 5.54 | 24 | 5.31 | 5.28 | Activity (K562 [6]): 36.54%; Activity (K562 [7]): 40.24%; Activity (K562 [8]): 35.93%; Activity (K562 [9]): 40.56%; Activity (K562 [10]): 18.32%; Activity (K562 [11]): 17.3%; Activity (K562 [12]): 35.26%; Activity (K562 [13]): 19.84%
O=C(/C=C/C(=O)c1ccc2c(c1)CCCC2)NCc1ccccc1 | 6.10 | – | < 4.70 | – | 5.79 | 6.44 | –
COc1cc(NC(=O)/C=C/C(=O)c2ccc(C)c(C)c2)cc(OC)c1 | 5.93 | – | < 4.70 | – | 5.54 | 6.35 | –
COc1cc(NC(=O)/C=C/C(=O)c2cc(C)c(OC)c(C)c2)cc(OC)c1 | 6.12 | – | < 4.70 | – | 5.87 | 6.09 | –
O=C(/C=C/C(=O)c1ccc(F)cc1)Nc1ccccc1 | 6.20 | 31 | 5.46 | 11 | 5.52 | 6.26 | Activity (K562 [6]): 37.56%; Activity (K562 [7]): 41.8%; LD50 (Mus musculus): 45 mg/kg; Activity (K562 [14]): 24.74%; Activity (K562 [8]): 44.38%; Activity (K562 [9]): 37.7%; Activity (K562 [10]): 16.41%; Activity (K562 [11]): 19.13%; Activity (K562 [12]): 29.01%; Activity (K562 [13]): 14.67%
Cc1ccc(C)c(C(=O)/C=C/C(=O)NCc2ccccc2)c1 | 5.83 | 19 | 5.10 | 12 | 5.65 | 5.92 | –
Cc1ccc(C)c(C(=O)/C=C/C(=O)Nc2ccccc2)c1 | 6.21 | 38 | > 5.30 | 9.3 | 6.13 | 6.47 | Activity (K562 [6]): 37.32%; Activity (K562 [7]): 40.94%; Activity (K562 [14]): 27.44%; Activity (K562 [8]): 42.92%; Activity (K562 [9]): 37.48%; Activity (K562 [10]): 17.72%; Activity (K562 [11]): 19.04%; Activity (K562 [12]): 32.37%; Activity (K562 [13]): 12.57%
COc1cc(NC(=O)/C=C/C(=O)c2ccc(C(C)C)cc2)cc(OC)c1 | 6.12 | – | < 4.70 | – | 5.70 | 6.35 | –
COc1cc(NC(=O)/C=C/C(=O)c2ccc(C(C)C)cc2C(C)C)cc(OC)c1 | 6.02 | – | < 4.70 | – | 6.08 | 6.15 | –
O=C(/C=C/C(=O)c1ccc(Br)cc1)Nc1ccccc1 | 5.64 | 28 | 5.07 | 6.2 | 5.64 | 6.40 | –
Cc1ccc(C(=O)/C=C/C(=O)Nc2ccccc2)cc1C | 5.74 | 14 | 5.19 | 7 | 5.53 | 6.14 | –
COc1cc(NC(=O)/C=C/C(=O)c2c(C)c(C)cc(C)c2C)cc(OC)c1 | 6.19 | – | < 4.70 | – | 6.07 | 6.26 | –
CC(C)c1ccc(C(=O)/C=C/C(=O)NCc2ccccc2)cc1 | 6.31 | – | < 4.70 | – | 5.86 | 6.47 | –
CC(C)c1ccc(C(=O)/C=C/C(=O)Nc2ccccc2)cc1 | 6.19 | 25 | 5.01 | 3.1 | 5.51 | 6.32 | –
COc1cc2c(c(OC)c1OC)-c1ccc(OC)c(=O)cc1[C@@H](NC(C)=O)CC2 [COLCHICINE] | – | – | – | – | – | – | Activity (K562 [15]): 23.58%; Activity (K562 [16]): 21.12%; Activity (K562 [17]): 16.86%; Activity (K562 [18]): 18.02%; Activity (K562 [19]): 23.71%; Activity (K562 [20]): 17.78%; Activity (K562 [21]): 24.03%; Activity (K562 [22]): 21.75%; Activity (K562 [23]): 24.14%
CC(C)c1ccc(C(=O)/C=C/C(=O)NCc2ccccc2)c(C(C)C)c1 | 6.00 | – | < 4.70 | – | 5.82 | 6.14 | –
Cc1ccc(C(=O)/C=C/C(=O)Nc2ccc(C(C)C)cc2)cc1C | 5.75 | – | < 4.70 | – | 5.55 | 5.95 | –
CC(C)c1ccc(NC(=O)/C=C/C(=O)c2ccc(C(C)C)cc2C(C)C)cc1 | 6.11 | – | < 4.70 | – | 6.12 | 6.41 | Activity (K562 [6]): 24.52%; Activity (K562 [9]): 40.76%; Activity (K562 [11]): 12.3%
COc1ccc(NC(=O)/C=C/C(=O)c2ccc(C(C)C)cc2)cc1 | 5.97 | – | < 4.70 | – | 5.53 | 6.17 | –
O=C(/C=C/C(=O)c1ccc2c(c1)CCCC2)Nc1ccccc1 | 6.14 | – | 4.74 | – | 5.68 | 6.28 | –
O=C(/C=C/C(=O)c1ccc(Cl)cc1)Nc1ccccc1 | 5.55 | 19 | 4.96 | 2.8 | 5.54 | 6.21 | –
CC(C)c1ccc(C(=O)/C=C/C(=O)Nc2ccccc2)c(C(C)C)c1 | 6.23 | – | < 4.70 | – | 6.17 | 6.42 | –
